The target of assay [1] is Potassium-transporting ATPase (Sus scrofa, UniProt P19156). The assay is described as follows: Activity was evaluated by measuring the inhibition of isolated hog H+/K+ ATPase. It counts as protein-complex assay. Put shortly: (§1)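 Hog fundic mucosa microsomes. Vesicles (30 μg) preincubated with compound at 37 °C in 40 mM Tris-acetate pH 7.4, 7 mM NH4Cl, with or without KCl. Reaction started with 2 mM ATP (final), run 10 min at 37 °C, stopped with cold TCA plus charcoal. Released inorganic phosphate measured colorimetrically. IC50 from dose-response, mean of triplicates.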
Potassium-transporting ATPase (Sus scrofa, UniProt P19156), sequence (P18434 whole entry): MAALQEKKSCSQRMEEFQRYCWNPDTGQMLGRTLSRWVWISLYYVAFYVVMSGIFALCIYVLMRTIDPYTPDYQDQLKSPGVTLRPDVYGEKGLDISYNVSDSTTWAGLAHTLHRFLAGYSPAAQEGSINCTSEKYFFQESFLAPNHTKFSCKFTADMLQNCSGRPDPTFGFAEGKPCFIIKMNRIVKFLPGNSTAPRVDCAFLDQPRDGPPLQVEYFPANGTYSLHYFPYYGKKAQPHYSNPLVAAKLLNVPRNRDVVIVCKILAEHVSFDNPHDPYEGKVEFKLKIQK
Potassium-transporting ATPase (Sus scrofa, UniProt P19156), sequence (P19156 whole entry): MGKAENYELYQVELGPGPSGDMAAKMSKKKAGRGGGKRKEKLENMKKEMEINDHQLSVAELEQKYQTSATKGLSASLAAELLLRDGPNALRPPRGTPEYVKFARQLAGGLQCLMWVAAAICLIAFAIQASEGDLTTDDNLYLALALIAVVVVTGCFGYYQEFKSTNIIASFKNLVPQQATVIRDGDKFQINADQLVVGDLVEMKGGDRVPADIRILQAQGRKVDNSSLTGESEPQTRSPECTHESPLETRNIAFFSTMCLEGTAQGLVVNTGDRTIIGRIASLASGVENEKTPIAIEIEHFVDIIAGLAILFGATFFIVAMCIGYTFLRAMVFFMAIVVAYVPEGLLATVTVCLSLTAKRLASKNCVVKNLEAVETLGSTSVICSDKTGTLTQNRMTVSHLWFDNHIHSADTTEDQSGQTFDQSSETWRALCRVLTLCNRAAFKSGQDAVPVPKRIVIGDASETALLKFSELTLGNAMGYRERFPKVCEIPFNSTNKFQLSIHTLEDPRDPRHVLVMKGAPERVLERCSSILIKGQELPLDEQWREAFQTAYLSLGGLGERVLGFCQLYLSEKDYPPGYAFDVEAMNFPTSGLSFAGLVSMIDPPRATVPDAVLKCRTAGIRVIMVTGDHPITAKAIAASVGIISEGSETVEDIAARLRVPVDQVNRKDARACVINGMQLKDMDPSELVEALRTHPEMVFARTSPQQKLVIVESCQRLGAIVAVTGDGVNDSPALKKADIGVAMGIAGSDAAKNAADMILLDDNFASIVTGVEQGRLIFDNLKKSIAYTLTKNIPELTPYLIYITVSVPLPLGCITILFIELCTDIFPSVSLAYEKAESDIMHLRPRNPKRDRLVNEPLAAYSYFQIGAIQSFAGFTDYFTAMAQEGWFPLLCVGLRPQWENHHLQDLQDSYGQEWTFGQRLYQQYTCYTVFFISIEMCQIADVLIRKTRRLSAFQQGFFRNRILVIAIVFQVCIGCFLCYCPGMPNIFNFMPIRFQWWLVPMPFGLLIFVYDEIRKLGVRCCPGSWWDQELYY

Assay [2] is filed under the species Oryctolagus cuniculus. Put plainly: Antisecretory effect in isolated rabbit gastric glands as measured by aminopyrine uptake. The assay is classed as functional. Put shortly:
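Gastric glands from male New Zealand rabbits (1.5-2.0 kg), isolated by collagenase digestion at 37 °C, pH 7.4. Incubated with compound 45 min at 37 °C with vigorous shaking. Pellet and supernatant radioactivity counted by liquid scintillation. ID50 from at least six doses, duplicate at each dose.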

The target in assay [3] is T1, Potassium-transporting ATPase (Rattus norvegicus) (UniProt P09626+P18598). The assay is described as follows: Activity was evaluated by measuring the inhibition of isolated rat H+/K+ ATPase, sc. The assay is classed as protein-complex assay. Put shortly: (§2)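 Male Sprague-Dawley rats (~230 g), fasted 16 h without food or water in restraining cages. Compound in 1 mL isotonic saline with 25% ethanol, given sc or by gavage. Killed 3 h later. Fundic mucosa pooled from four rats per treatment, homogenized, microsomes isolated at 170000g. K+-stimulated ATPase assayed as for hog enzyme. ED50 from at least five doses, each in triplicate.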

The target of assay [4] is T2, Potassium-transporting ATPase (Sus scrofa, UniProt P18434+P19156). The assay is described as follows: Activity was evaluated by measuring the inhibition of isolated hog H+/K+ ATPase; No effect. It counts as protein-complex assay. Put shortly:
as §1

For assay [5], the target named is T1, Potassium-transporting ATPase (Rattus norvegicus). The assay is described as follows: Inhibition of isolated rat H+/K+ ATPase at 10 mg/kg; Inactive. The assay is classed as functional, organism-based. Details: dose 10 mg/kg. An outline of the steps:
as §2

For assay [6], the system named is Potassium-transporting ATPase (Rattus norvegicus). The assay is described as follows: Activity was evaluated by measuring the inhibition of isolated rat H+/K+ ATPase at 10 mg/kg; Inactive.
Assay [7] concerns the target T1, Potassium-transporting ATPase (Rattus norvegicus). The assay is described as follows: Inhibitory activity was evaluated by measuring the inhibition of isolated rat H+/K+ ATPase at a concentration of 10 mg/kg. Also on record: dose 10 mg/kg. It counts as organism-based. An outline of the steps: as §2
Assay [8] concerns the target T2, Potassium-transporting ATPase. Put plainly: Activity was evaluated by measuring the inhibition of isolated hog H+/K+ ATPase; No effect at 5E-4. The assay is classed as protein-complex assay. Put shortly: as §1

Here are results for four molecules from ChEMBL document CHEMBL1125618, “Studies on (H(+)-K+)-ATPase inhibitors of gastric acid secretion. Prodrugs of 2-[(2-pyridinylmethyl)sulfinyl]benzimidazole proton-pump inhibitors” (J Med Chem, 1991).

For orientation: pIC50 means the IC50 on a negative log10 scale, so that one unit is a factor of ten. A low value points to a large IC50. One may read the ED50 as the dose that gives a 50% effect, or the effect in half of the subjects. Broadly, the inhibition is the change of the read-out against control, counted positive when it falls.

Molecules are shown by their SMILES. pIC50: −log10 of the molar value. Activity calls are given as the source filed them. No cut-off for these calls is given here.

T2 sequence (P18434 whole entry): as the sequence (P18434 whole entry) above
T2 sequence (P19156 whole entry): as the sequence (P19156 whole entry) above

For `CCOC(C)n1c([S+]([O-])Cc2ccccn2)nc2ccccc21` (stereo not given), the pIC50 in assay [1] was 3.00. Further, the ID50 entry in assay [2] (Stomach) was “inactive”. This molecule yielded an ED50 in assay [3] of 5 mg/kg.

As for `CCSc1ccnc(C[S+]([O-])c2nc3ccccc3n2CSC)c1C` (stereo not given), the ID50 in assay [2] was determined as 90 µM. In addition, the IC50 entry in assay [4] is “Not Active”. Also, the ED50 entry in assay [5] is “inactive”.

For the molecule `CC(=O)OCn1c(SCc2nccc3c2CCC[S+]3[O-])nc2ccccc21` (stereo not given), the ED50 result in assay [6] was “inactive”.

For `CCSc1ccnc(C[S+]([O-])c2nc3ccccc3n2COC(=O)c2ccccc2)c1C` (stereo not given), the inhibition in assay [7] was found to be 30%. In assay [2], this molecule showed an ID50 of 1.5 µM. Further, the IC50 entry in assay [8] was “Not Active”.
